The structures appear in SMILES notation.

The results in this text go back to ChEMBL document CHEMBL4513216, “Probing the Open Global Health Chemical Diversity Library for Multistage-Active Starting Points for Next-Generation Antimalarials” (ACS Infect Dis, 2020).

A short description of this series: Toxicity liver stage against HepG2, at 10uM. The format is cell-based. Set-up: test concentration 10 uM, cell line HepG2-A16-CD81EGFP. The conditions noted are these: human, HepG2-A16-CD81EGFP cells; read-out: INHIBITION
In short, it runs like this:
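Uninfected HepG2-A16-CD81EGFP cells, 3 × 10^3 per well, 1536-well, plated on prespotted compound at 10 μM final, parasite-free screening media added to match infected plates; puromycin 10 μM positive, DMSO 0.5% negative; run in parallel with 48 h PbLuc assay at 37 °C, 5% CO2; viability by CellTiter-Glo luminescence, normalized to controls.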

For the compound `CC(CS(C)(=O)=O)NCc1cc(Cl)ccc1F` (stereo unspecified), the cytotoxicity at 10 µM is -46.6%.

Regarding `CCNC(=O)c1cc2n(n1)CCCO2`, the cytotoxicity at 10 µM stood at 1.25%.

Turning to `Cc1cc(C)nc(N2CCN(C(=O)c3ccc(C4CCCO4)s3)CC2)n1` (stereo unspecified), the cytotoxicity at 10 µM turned out to be 9.07%.

In the case of `COCC(=O)N1Cc2nccn2CC(CN(C)Cc2cccnc2)C1` (stereo unspecified), the cytotoxicity at 10 µM was -76.2%.

As to `CCc1[nH]nc(NC(=O)c2cc[nH]n2)c1C`, the cytotoxicity at 10 µM is -3.98%.

In the case of `COc1c(C)cnc(CN(C)C(=O)c2ccccn2)c1C`, the cytotoxicity at 10 µM was determined as 0.22%.

With `c1nc2n(n1)CC(NCc1csc(-c3ccsc3)n1)CC2` (stereo unspecified), the cytotoxicity at 10 µM came out at 3.79%.

As for `Cc1cc2cccc(C(=O)N3CCOC(CCN(C)C)C3)c2o1` (stereo unspecified), the cytotoxicity at 10 µM is 5.91%.

`O=C(c1ccncc1)N1CCC(c2nc(O)cc(-c3cccnc3)n2)C1` (stereo unspecified): the cytotoxicity at 10 µM was -0.0788%.

In the case of `Cc1c(CN2CCCC2(C)C(=O)NC2CCCC2)cnn1C` (stereo unspecified), the cytotoxicity at 10 µM amounted to 1.05%.

Turning to `COC(=O)N1CCCC(C(=O)Nc2ccccc2CN2CCCC2)C1` (stereo unspecified), the cytotoxicity at 10 µM was -9.07%.

As for `CCCN1C(=O)[C@@H]2CC[C@H]1CN(S(=O)(=O)c1cccc(Cl)c1)C2`, the cytotoxicity at 10 µM was -2.78%.

Consider `CCc1ccc(S(=O)(=O)N2CCC3(CC(C(=O)NC)=NO3)C2)cc1` (stereo unspecified), for which the cytotoxicity at 10 µM is -2.16%.

Turning to `Cc1ccc(NC(=O)Cc2cnc3n(C)c(=O)[nH]c(=O)n23)cc1`, the cytotoxicity at 10 µM is 8.24%.

As to `O=C(NCc1ccc2c(c1)OCO2)c1ccccc1C1CCNC1` (stereo unspecified), the cytotoxicity at 10 µM was -3.6%.

In the case of `CCN1C[C@H]2C3(CCN(C(=O)NC(C)C)CC3)CC[C@@]2(C(=O)NC)C1`, the cytotoxicity at 10 µM was -106%.

Regarding `Cn1c(CS(=O)(=O)Cc2ccc(Cl)cc2)cc(=O)n(C)c1=O`, the cytotoxicity at 10 µM stood at 5.59%.

Turning to `CCOC(=O)CCNC(=O)c1nc(OCC)ccc1Cl`, the cytotoxicity at 10 µM is -7.6%.

On to `COCCN1CCC2(CC1)CC(c1cccnc1)CO2` (stereo unspecified), for which the cytotoxicity at 10 µM is -3.21%.

On to `CCN(CC)S(=O)(=O)N(CC)Cc1ccc2c(c1)OCCO2`, for which the cytotoxicity at 10 µM was determined as 4.66%.

As for `CC(C)n1[nH]c(=O)c2c1NC(=O)CC2c1ccc2ncccc2c1` (stereo unspecified), the cytotoxicity at 10 µM was 9.76%.

Turning to `CCc1nc(CN2CCCN(c3nccs3)CC2)no1`, the cytotoxicity at 10 µM is -6.44%.

With `O=C(Cc1c(F)cccc1Cl)Nc1cc(N2CCCC2)ncn1`, the cytotoxicity at 10 µM was -2.85%.

Take `CC(C)COC[C@H]1CC[C@H]2[C@H](CCN2C(=O)c2ccncc2F)O1`: the cytotoxicity at 10 µM was -0.171%.

For `O=C(NCc1cccc(C(F)(F)F)c1)C(c1cccnc1)N1CCCC1` (stereo unspecified), the cytotoxicity at 10 µM came out at 6.63%.

Turning to `CC(C)(C)N1CCN(C(=O)Nc2cc(C(F)(F)F)c[nH]c2=O)CC1`, the cytotoxicity at 10 µM was found to be 5.08%.

For `O=C(Nc1cc(C(F)(F)F)ccc1Cl)c1ccc(N2CCOCC2)nn1`, the cytotoxicity at 10 µM was -9.89%.

Take `CCn1c(C)cc(-c2csc(Cn3ccc(=O)[nH]c3=O)n2)c1C`: the cytotoxicity at 10 µM stood at 10.2%.

As to `CS(=O)(=O)NCCC(=O)N1CCC(Cc2ccc(CO)cc2)C1` (stereo unspecified), the cytotoxicity at 10 µM was -5.77%.

`Cn1ccnc1-c1cn(Cc2cn3c(n2)SCC3)nn1`: the cytotoxicity at 10 µM is -0.773%.

`CC(C)CC(=O)N1CC[C@H]2N(C)CC[C@@]2(C(=O)Nc2ccccc2)CC1`: the cytotoxicity at 10 µM was -4.71%.

As to `O=C(NCC1CC1)c1cc(Cl)c2c(c1)OCCCO2`, the cytotoxicity at 10 µM was 0.344%.

As to `Cc1nnc(CN(C)C(=O)C(CC(C)C)N2CCCCC2=O)n1C` (stereo unspecified), the cytotoxicity at 10 µM is -1.88%.

Turning to `CC(C)C(CNC(=O)NCc1cc[nH]n1)N1CCOCC1` (stereo unspecified), the cytotoxicity at 10 µM is -7.48%.

`O=C(NCCCn1nc2ccccn2c1=O)Nc1ccc(F)cc1F`: the cytotoxicity at 10 µM is -7.43%.

Take `CC(C)N(CC(N)=O)Cc1cccc(Br)c1`: the cytotoxicity at 10 µM is -6.93%.

Consider `OC(CN1CCCCc2ccccc21)Cn1cccn1` (stereo unspecified), for which the cytotoxicity at 10 µM is 5.55%.

For `CCOCC1CN(Cc2ccoc2)Cc2ncn(CC3CC3)c21` (stereo unspecified), the cytotoxicity at 10 µM was -14.5%.

Take `O=C(CCc1nc2ccccc2[nH]1)NC1CCOC2(CCOCC2)C1` (stereo unspecified): the cytotoxicity at 10 µM was 9.64%.

As to `O=C(NCCn1cnc(C2CCCC2)cc1=O)c1ccc(=O)[nH]n1`, the cytotoxicity at 10 µM was -0.895%.

For the compound `CN(C)CCCN1CC2(CCN(C(=O)C3(C)CCCCO3)CC2)OC1=O` (stereo unspecified), the cytotoxicity at 10 µM was -8.76%.

As for `CCC(CN1CCCC1)n1cncc1-c1cnn(Cc2ccccc2)c1` (stereo unspecified), the cytotoxicity at 10 µM is 3.92%.

Regarding `CCOC(=O)c1sc2ccsc2c1CNC(=O)COC`, the cytotoxicity at 10 µM amounted to 1.51%.

In the case of `CCn1nc(C)c2nnn(CC(=O)Nc3ccc(C)c(C)c3)c(=O)c21`, the cytotoxicity at 10 µM was 5.75%.

Take `O=c1[nH]c(COc2cccc(F)c2)nc2c1CCNC2`: the cytotoxicity at 10 µM turned out to be 10.1%.

Take `CSc1ncn(-c2nc(NC3CC3)nc(N(C)C)n2)n1`: the cytotoxicity at 10 µM is -6.75%.

For the compound `CCCc1cncnc1N1CCC2(CCC(=O)N(CCOC)C2)CC1`, the cytotoxicity at 10 µM came to 1.86%.

Turning to `Cc1ncccc1NC(=O)[C@@H]1CC[C@@H]2[C@@H](CCN2Cc2cnn(C)c2)O1`, the cytotoxicity at 10 µM was -0.335%.

For `CCc1ncc2c(n1)CN(c1cc(NCCO)nc(N)n1)C2`, the cytotoxicity at 10 µM is -4.49%.

On to `Cc1cc(NC(=O)CN(CC2CCOC2)C2CC2)no1` (stereo unspecified), for which the cytotoxicity at 10 µM was found to be 1.65%.

As to `CCN(C(c1cccnc1)c1ccc2c(c1)CCO2)S(C)(=O)=O` (stereo unspecified), the cytotoxicity at 10 µM is -8.28%.

Turning to `CCCn1ncc(CN2C[C@@H]3CCCN3C[C@H]2CCSC)c1C`, the cytotoxicity at 10 µM was -11.2%.

Regarding `COc1ccccc1CN1C(=O)O[C@@H]2CN(c3nc(C)cc(C)n3)C[C@@H]21`, the cytotoxicity at 10 µM is 0.819%.

`CCN1CC[C@@]2(C(=O)N(C)C)CCN(C(=O)Cc3ccccc3)CC[C@@H]12`: the cytotoxicity at 10 µM was 4.65%.

For the compound `Cc1c[nH]nc1C1CCN(C(=O)C2CCOCC2)C1` (stereo unspecified), the cytotoxicity at 10 µM was determined as 4.71%.

For `CC(CNC(=O)Nc1cn[nH]c1)N1CCCC1` (stereo unspecified), the cytotoxicity at 10 µM is -7.32%.

For the compound `CC(C)Cc1noc(CN2CCN(C(=O)c3ccco3)CC2)n1`, the cytotoxicity at 10 µM is -5.39%.

With `Cn1ccnc1COc1ccc(COC(=O)C2CCCO2)cc1` (stereo unspecified), the cytotoxicity at 10 µM was -1.39%.

Consider `O=C(c1nnn(-c2ccc(C(F)(F)F)cc2)n1)N1CC(O)C1`, for which the cytotoxicity at 10 µM is -4.63%.

Turning to `CCn1c(CNC(=O)c2ccc(N(C)C)nc2)nc2ccccc21`, the cytotoxicity at 10 µM was found to be 4.5%.

For the compound `CCS(=O)(=O)N1CCC(n2nc(-c3cc(C)oc3C)ccc2=O)CC1`, the cytotoxicity at 10 µM came to 8.82%.

On to `CC(C)(N)C(=O)N1CCC(c2nccnc2Oc2ccccc2F)CC1`, for which the cytotoxicity at 10 µM was -13.9%.

For the compound `O=C(NCC1CCCO1)c1cc(Sc2ncccn2)ccn1` (stereo unspecified), the cytotoxicity at 10 µM is -17.2%.

Regarding `CC(C)(C)c1cn2nc(N3CCCC3Cn3cccn3)sc2n1` (stereo unspecified), the cytotoxicity at 10 µM is -23.8%.

Consider `O=S(=O)(C1CC1)N1Cc2nccn2CC(Cn2cncn2)C1` (stereo unspecified), for which the cytotoxicity at 10 µM is 1.02%.

Regarding `C=C(C)CN1CCN(Cc2cnc(-c3ccc(OC)cc3)nc2)CC1`, the cytotoxicity at 10 µM is -3.41%.

Consider `CC(=O)N1CCCCC1c1nc2c(c(N3CCCCC3)n1)CN(C)CC2` (stereo unspecified), for which the cytotoxicity at 10 µM is -0.0788%.

Regarding `COCc1nc(C(=O)NS(=O)(=O)c2ccc(Cl)cc2F)cs1`, the cytotoxicity at 10 µM worked out at 8.13%.

On to `Cc1cc(C)n(C2CN(Cc3ccc(C(=O)N4CCCC4)cc3)C2)n1`, for which the cytotoxicity at 10 µM is 1.89%.

For `COc1ncccc1NC(=O)N1CCC(c2ccc(O)cc2)CC1`, the cytotoxicity at 10 µM was 4.87%.

Turning to `COCc1ccc(CNc2cnn(C(C)(C)C)c(=O)c2Cl)cc1`, the cytotoxicity at 10 µM was 60.9%.

Regarding `Cc1cc(C(=O)NC2CCc3nc(C)cn3C2)[nH]n1` (stereo unspecified), the cytotoxicity at 10 µM was -5.15%.

As to `CC1=C(C(N)=O)C(c2cn(C)nc2C)N2C(=O)CSC2=N1` (stereo unspecified), the cytotoxicity at 10 µM came out at 4.43%.

Regarding `CCC(C(=O)NCCc1ccn(-c2ccccc2)n1)N1CCCC1=O` (stereo unspecified), the cytotoxicity at 10 µM amounted to 6.18%.

Regarding `CC(=O)N1N=C(c2ccco2)OC1C(=O)N(C)CCc1ccccc1` (stereo unspecified), the cytotoxicity at 10 µM was -0.0253%.

As to `Nc1ccnc(CNc2cc(F)ccc2OCC2CCCO2)n1` (stereo unspecified), the cytotoxicity at 10 µM is 17.4%.

In the case of `CCc1nc(NCCCn2cccn2)c2c(n1)c(C)nn2CC`, the cytotoxicity at 10 µM amounted to 6.36%.

`CCn1c(C)cc(C(=O)N2CCCC(C(=O)c3nccn3C)C2)c1C` (stereo unspecified): the cytotoxicity at 10 µM was found to be 6.27%.

As to `CN1CCC[C@H]1c1nc(-c2cncnc2N)no1`, the cytotoxicity at 10 µM came to 2.6%.

For the compound `Cc1ccccc1CNC(C)c1ccc(OCC(=O)NC2CC2)cc1` (stereo unspecified), the cytotoxicity at 10 µM was -6.97%.

Take `O=C(c1n[nH]cc1Cl)N1CCSCC1`: the cytotoxicity at 10 µM is 4.51%.

With `O=c1[nH][nH]c2cn(-c3ccc(F)cc3)c(=O)n12`, the cytotoxicity at 10 µM was -1.45%.

`c1ccc(CCc2n[nH]c(CCN3CCCCC3)n2)cc1`: the cytotoxicity at 10 µM is 5.05%.

For the compound `O=C(NCC(O)c1cccc(F)c1)c1cccnc1O` (stereo unspecified), the cytotoxicity at 10 µM was -1.68%.

`O=C(NCCC1CCN(CC(F)(F)F)CC1)C1CCOC1` (stereo unspecified): the cytotoxicity at 10 µM worked out at 5.69%.

On to `CN1CCN(C2CCN(CCOc3cccc(Cl)c3)CC2)C1=O`, for which the cytotoxicity at 10 µM was -2.83%.

Regarding `Cc1cc(C)n(CC2CCCN2C(=O)CCCNc2ncccn2)n1` (stereo unspecified), the cytotoxicity at 10 µM was -19%.

Take `Cc1cnc(NCC(C)(C)N2CCN(C)CC2)nc1`: the cytotoxicity at 10 µM is -4.52%.

As to `O=C([C@H]1CCCO1)N1CCCC2(CCN(Cc3ccncc3)C2=O)C1` (stereo partly specified), the cytotoxicity at 10 µM was 11.9%.

Take `CSCC1CCCN(c2ncnc3oc(C)nc23)C1` (stereo unspecified): the cytotoxicity at 10 µM came out at 4.03%.

Regarding `CC(C)n1ncc2cc(NC(=O)N3CCSCC3)cnc21`, the cytotoxicity at 10 µM was -5.07%.

As for `Cc1nc(C)n(C2CCCN(C(=O)CCn3cncn3)C2)n1` (stereo unspecified), the cytotoxicity at 10 µM was -4.24%.

For the compound `O=C1CC[C@@H]2[C@@H](CCN2C(=O)c2ccsc2)N1Cc1ccncc1`, the cytotoxicity at 10 µM was -71.5%.

Take `Cc1ccc(C)c(C(=O)NCC(c2cccn2C)N2CCCCCC2)c1` (stereo unspecified): the cytotoxicity at 10 µM came to 5.64%.

Regarding `O=C(NCCOCCO)[C@@]12CNC[C@@H]1CN(C1CCCC1)C2`, the cytotoxicity at 10 µM is -16.4%.

Turning to `c1ccc(Cc2noc(CN3CCCCC3C3OCCO3)n2)cc1` (stereo unspecified), the cytotoxicity at 10 µM was -2.62%.
